Assay results: the RNAGym collection of RNA variant scans (doi:10.1126/science.aae0568)
Fewer inactive variants are shown than the library holds.

B1: tRNA (parent)
chain: GUUCCGUUGGCGUAAUGGUAACGCGUCUCCCUCCUAAGGAGAAGACUGCGGGUUCGAGUCCCGUACGGAACG

Variants of: B1
Test: yeast fitness relative to wild type (ratio to wild type); higher = fitter; tRNA-Arg(CCU), competitive growth, 37 C, YPD
Summary of the method: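 Genotype frequency changes were the basis for Darwinian fitness relative to wild type. The frequencies came from 100-nucleotide paired-end sequencing of gene amplicons from the start population and each end population of pooled yeast strains with tRNA-Arg(CCU) gene variants at the native locus. Competition ran in YPD at 37°C for 24 hours in six replicates, genotypes needed ≥ 100 starting reads, and estimates < 0.5 were set to 0.5.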
In the case of C29G C33U A45U G56A U59C A65C A70G, the yeast fitness is reported as ≤ 0.5. In the case of C29U A43U C46A, the yeast fitness is reported as 0.76. In the case of C29U C31G C34G A37C C46A G50A A57U C66U, the yeast fitness is reported as ≤ 0.5. In the case of C29G G48A C55G A57G, the yeast fitness is reported as ≤ 0.5. In the case of C29U C60G, the yeast fitness is reported as 0.515. With C29U C60A the yeast fitness was 0.627. In the case of C29U C60U, the yeast fitness is reported as 0.758. In the case of C29U A36C A43C C60A, the yeast fitness is reported as ≤ 0.5. In the case of C29G C46G G48C C62U, the yeast fitness is reported as ≤ 0.5. With C29U A40G U47A C61U C62A A70G the yeast fitness was ≤ 0.5. In the case of C29G C33U U47A G58A, the yeast fitness is reported as ≤ 0.5. With C29G G56A the yeast fitness was 0.632. For C29G G44C, the yeast fitness was 0.755. With C29U C31G G44C the yeast fitness was ≤ 0.5. For C29G U32C C46U, the yeast fitness was ≤ 0.5. With C29G U32C A36G C60A the yeast fitness was ≤ 0.5. In the case of C29G C33U C34G U54A, the yeast fitness is reported as 0.545. With C29U A42C G67C the yeast fitness was 0.505. C29U C31U A57C C62U showed a yeast fitness of 0.558. In the case of C29G C33U U35C G38A, the yeast fitness is reported as ≤ 0.5. For C29G U47G G63A A70U, the yeast fitness was ≤ 0.5. C29U U59G C66U gave a yeast fitness of 0.732. C30A A57G gave a yeast fitness of 0.74. In the case of C30A A40G C66A, the yeast fitness is reported as ≤ 0.5. In the case of C29U A40G U47A, the yeast fitness is reported as 0.582. In the case of C30A A57U C61U A69G, the yeast fitness is reported as ≤ 0.5. With C29G G48A A70U the yeast fitness was ≤ 0.5. With C29U C31A A69U the yeast fitness was 0.627. C29G G44A A57U gave a yeast fitness of 0.553. With C29G C49U G68A the yeast fitness was ≤ 0.5. In the case of C30A A43U C55G G63C G67C, the yeast fitness is reported as ≤ 0.5. With C29G U47G the yeast fitness was 0.707. For C29G U47A, the yeast fitness was 0.561. In the case of C30A C31G G38C A57C, the yeast fitness is reported as ≤ 0.5. C29G U35G C61U gave a yeast fitness of 0.552. In the case of C29U C31G C33A, the yeast fitness is reported as 0.648. With C29U G50C the yeast fitness was 0.664. C29G G58C A69U gave a yeast fitness of 0.607. In the case of C29U G44C G68A, the yeast fitness is reported as 0.57. In the case of C30A A43G A69U, the yeast fitness is reported as 0.618. For C29G C55G A57G A70C, the yeast fitness was ≤ 0.5. With C29U G50C U59A the yeast fitness was 0.605. For C29G G48C C49U C61A, the yeast fitness was ≤ 0.5. For C29G C55U, the yeast fitness was ≤ 0.5. For C29U C49U U59A, the yeast fitness was ≤ 0.5. C29G C60G C61U gave a yeast fitness of 0.52. For C29U U47A A65C, the yeast fitness was ≤ 0.5. With C29U A37C C49U C55G G68C the yeast fitness was ≤ 0.5. In the case of C29U A42U U64C C66U A69U, the yeast fitness is reported as ≤ 0.5. In the case of C29U A45U U54A, the yeast fitness is reported as ≤ 0.5. In the case of C29G C55U A65G C66A, the yeast fitness is reported as ≤ 0.5. In the case of C29G C55U U59G, the yeast fitness is reported as ≤ 0.5. For C29U U35C A37C, the yeast fitness was ≤ 0.5. In the case of C30A C31U A36G C55U, the yeast fitness is reported as ≤ 0.5. C29U A40U A65U showed a yeast fitness of 0.584. With C29G U32A C33U the yeast fitness was ≤ 0.5. In the case of C29U G48A, the yeast fitness is reported as 0.986. Work on C29U G48C yielded a yeast fitness of 0.859. In the case of C29U G41C C62U, the yeast fitness is reported as 0.552. C29U C55G showed a yeast fitness of 0.614. C29U C31U A42C A69C gave a yeast fitness of 0.673. For C29U C31G C34A, the yeast fitness was ≤ 0.5. C30A A40G A65G gave a yeast fitness of 0.967. C30A A36U G68A showed a yeast fitness of 0.543. Work on C29U G48A G56C yielded a yeast fitness of 0.536. For C29U A37C A40G A42U, the yeast fitness was ≤ 0.5. C29U G52A gave a yeast fitness of 0.728. With C29U C33U U54A G56A the yeast fitness was ≤ 0.5. C29G C55G A57G gave a yeast fitness of 0.593. For C29G C61A C62U, the yeast fitness was ≤ 0.5. For C29U A42U C61U C66A, the yeast fitness was ≤ 0.5. C29G G50C showed a yeast fitness of 0.607. For C29G G58C A65C, the yeast fitness was ≤ 0.5. In the case of C29G G44C A45U U47A, the yeast fitness is reported as ≤ 0.5. With C29G G48A C49U the yeast fitness was ≤ 0.5. Variant C29G U59C has a yeast fitness of 0.606. In the case of C29U C30U C31G C34G A37C A45G, the yeast fitness is reported as ≤ 0.5. With C29G U32C the yeast fitness was 0.563. C29G U32A showed a yeast fitness of 0.501. For C29G U32G G38A U53C A57U C62U, the yeast fitness was ≤ 0.5. C29G U35C A45U C60G G63C gave a yeast fitness of 0.669. In the case of C29G G44U A65G, the yeast fitness is reported as ≤ 0.5. In the case of C29U C33G G44C, the yeast fitness is reported as ≤ 0.5. In the case of C29U A57U C62A, the yeast fitness is reported as ≤ 0.5. Variant C30A A57G A70U has a yeast fitness of 0.765. With C30A A45U C49A G51A C62G the yeast fitness was ≤ 0.5. With C29U G56A C66U the yeast fitness was 0.619. With C30A A37C C60A G67C the yeast fitness was ≤ 0.5. With C29G C66U the yeast fitness was 0.648. Work on C29G C66A yielded a yeast fitness of 0.506. With C29G G58A the yeast fitness was 0.68. In the case of C29G U47A U59A A69G, the yeast fitness is reported as ≤ 0.5. In the case of C29G U35G C60G, the yeast fitness is reported as ≤ 0.5. In the case of C29U C49G G58C, the yeast fitness is reported as ≤ 0.5. With C30A A43U G58C U64G the yeast fitness was ≤ 0.5. Variant C30A A40G has a yeast fitness of 0.979. C30A A40U gave a yeast fitness of 0.819. C29U C34A A42U U47C showed a yeast fitness of 0.64. In the case of C29G C49U, the yeast fitness is reported as 0.718. Work on C29G C49G yielded a yeast fitness of 0.563. In the case of C30A A36C G52A, the yeast fitness is reported as ≤ 0.5. C29U A36U C66U G67A showed a yeast fitness of 0.527. C29G G56A C61A gave a yeast fitness of 0.547. For C29G G56A C61U, the yeast fitness was ≤ 0.5. For C29G U35A A36C A65G C66G, the yeast fitness was ≤ 0.5. With C29U C30A A45C the yeast fitness was 0.563. For C30A A36G, the yeast fitness was 0.819. For C29G C49G U53G A57G, the yeast fitness was ≤ 0.5. Variant C29G C46U A70U has a yeast fitness of 0.618. Work on C29G C61G C66G yielded a yeast fitness of 0.558. For C29G C55A U64C, the yeast fitness was ≤ 0.5. For C29U G50C U53C A57U C61G, the yeast fitness was ≤ 0.5. For C29G G48A, the yeast fitness was 0.586. With C29G G48C the yeast fitness was 0.563. With C29U C33G A40C A57G the yeast fitness was ≤ 0.5. In the case of C29U U35C A65U, the yeast fitness is reported as ≤ 0.5. In the case of C29G G50C U53C, the yeast fitness is reported as ≤ 0.5. With C29U A37G G39C C49U the yeast fitness was ≤ 0.5. In the case of C30A A40G A42U C62A, the yeast fitness is reported as ≤ 0.5. Variant C29G G56C C61A has a yeast fitness of 0.512. With C29U C46U C66U the yeast fitness was 0.63. In the case of C29U C30U C61A, the yeast fitness is reported as ≤ 0.5. C29G U32C C34U G56A gave a yeast fitness of 0.667. C29U A42U C66A gave a yeast fitness of 0.567. For C29U C30U U32C C55G G58A U64A, the yeast fitness was ≤ 0.5. C29U G58A showed a yeast fitness of 1.02. C29U G41A showed a yeast fitness of 0.731. Variant C29U C66G has a yeast fitness of 0.732. For C29U C34G C55U C61G, the yeast fitness was 0.508. In the case of C29U C30A G38A, the yeast fitness is reported as ≤ 0.5. C29G C49A C60A gave a yeast fitness of 0.572. C30A A42C A70C showed a yeast fitness of 0.819. With C29G U35G C62U A69U the yeast fitness was ≤ 0.5. Work on C29U A37G C49U yielded a yeast fitness of 0.613. In the case of C29U G44A A57G, the yeast fitness is reported as 0.623. C29G C33G U35G G44A gave a yeast fitness of 0.628. For C29U U32A, the yeast fitness was 0.83. With C29U A37C A65C the yeast fitness was ≤ 0.5. Work on C29U U53C yielded a yeast fitness of 0.843. For C29U G48C G52A A69U, the yeast fitness was ≤ 0.5. C30A A43C A65G showed a yeast fitness of 0.97. In the case of C29U A40U A57G U64C, the yeast fitness is reported as ≤ 0.5. Work on C30A A43U A65U yielded a yeast fitness of 0.608. C29U A37U gave a yeast fitness of 0.734. With C29U A37G the yeast fitness was 0.729. C29U C31U G67U showed a yeast fitness of 0.593. With C29G U53A the yeast fitness was 0.523. In the case of C29G C49A C55A C61U, the yeast fitness is reported as ≤ 0.5. In the case of C29U G44A, the yeast fitness is reported as 0.818. In the case of C29G C62A, the yeast fitness is reported as 0.506. With C29G C62U the yeast fitness was 0.721. Variant C30A C31G C49A C60U G67A has a yeast fitness of 0.526. For C30A C31A, the yeast fitness was 0.611. C30A C31G gave a yeast fitness of 1. For C29U A42U, the yeast fitness was 0.769. C29U A42G gave a yeast fitness of 0.975. Work on C29U A42C yielded a yeast fitness of 0.676. Work on C29U C33U yielded a yeast fitness of 0.826. With C29U A40C the yeast fitness was 0.815. With C29U A40U the yeast fitness was 0.836. For C29U C31A C55U A57C, the yeast fitness was 0.62. For C29G C33U A45U, the yeast fitness was ≤ 0.5. Work on C29U A45G yielded a yeast fitness of 0.98. Variant C29U A45U has a yeast fitness of 0.928. For C29G C61U, the yeast fitness was 0.685. For C29G C61G, the yeast fitness was 0.54. With C29U A45C G67A the yeast fitness was 0.536.
